In ChEMBL document CHEMBL5058577, “EUbOPEN Chemogenomics Library 2 (Multiplex)” (2022):

Test system: U2OS
Test: Multiplex assay against U2OS
Format: toxicity, cell-based
Conditions: human
Outline: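 Per cents of healthy-nucleus cells form the tubulin, mitochondrial-mass and membrane-permeability phenotype values. Live cells were stained at seeding with Hoechst33342, BioTracker Green Microtubule Cytoskeleton Dye, MitoTracker Red and Annexin V Alexa Fluor 680. After compound addition they were imaged on a CQ1 microscope at 37°C and 5% CO2, and CellPathfinder machine-learning gating split them into Hoechst high-intensity objects or normal cells, normal cells into healthy, pyknosed or fragmented nuclei, and pyknosed cells into mitotic or apoptotic.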

[1] = 12 h, 1 µM, compound concentration 1 uM, replicate 1
[2] = 12 h, 1 µM, compound concentration 1 uM, replicate 2
[3] = 12 h, 10 µM, compound concentration 10 uM, replicate 1
[4] = 12 h, 10 µM, compound concentration 10 uM, replicate 2
[5] = 24 h, 1 µM, compound concentration 1 uM, replicate 1
[6] = 24 h, 1 µM, compound concentration 1 uM, replicate 2
[7] = 24 h, 10 µM, compound concentration 10 uM, replicate 1
[8] = 24 h, 10 µM, compound concentration 10 uM, replicate 2
[9] = 48 h, 1 µM, compound concentration 1 uM, replicate 1
[10] = 48 h, 1 µM, compound concentration 1 uM, replicate 2
[11] = 48 h, 10 µM, compound concentration 10 uM, replicate 1
[12] = 48 h, 10 µM, compound concentration 10 uM, replicate 2

With CCCN1CCC[C@@H]2Cc3n[nH]cc3C[C@H]21.Cl [QUINPIROLE HYDROCHLORIDE] the “Population Apoptotic (%)” value [1] was 71%, the “Population Fragmented Nuclei (%)” value [1] was 31% and the “Population Healthy Nuclei (%)” value [1] was 60%. For the same molecule, the “Population Hoechst High Intensity Objects (%)” value [1] was 2%, the “Population Membrane Permeable-Phenotype (%)” value [1] was 7% and the “Population Mitochondria Different-Phenotype (%)” value [1] was 1%. The “Population Mitotic Cells (%)” value [1] was 28%, the “Population Normal (%)” value [1] was 97% and the “Population Pyknosed Nuclei (%)” value [1] was 8%. The “Population Tubulin-Different-Phenotype (%)” value [1] was 3%, the “Total Cell Count” value [1] was 265 and the “Population Apoptotic (%)” value [2] was 61%. The “Population Fragmented Nuclei (%)” value [2] was 21%, the “Population Healthy Nuclei (%)” value [2] was 67% and the “Population Hoechst High Intensity Objects (%)” value [2] was 0%. The “Population Membrane Permeable-Phenotype (%)” value [2] was 2%, the “Population Mitotic Cells (%)” value [2] was 38% and the “Population Normal (%)” value [2] was 100%. For the same molecule, the “Population Pyknosed Nuclei (%)” value [2] was 11%, the “Population Tubulin-Different-Phenotype (%)” value [2] was 2% and the “Total Cell Count” value [2] was 118. For the same molecule, the “Population Apoptotic (%)” value [3] was 58%, the “Population Fragmented Nuclei (%)” value [3] was 19% and the “Population Healthy Nuclei (%)” value [3] was 72%. The “Population Hoechst High Intensity Objects (%)” value [3] was 1%, the “Population Membrane Permeable-Phenotype (%)” value [3] was 2% and the “Population Mitochondria Different-Phenotype (%)” value [3] was 0%. For the same molecule, the “Population Mitotic Cells (%)” value [3] was 41%, the “Population Normal (%)” value [3] was 98% and the “Population Pyknosed Nuclei (%)” value [3] was 7%. For the same molecule, the “Population Tubulin-Different-Phenotype (%)” value [3] was 1%, the “Total Cell Count” value [3] was 228 and the “Population Apoptotic (%)” value [4] was 100%. For the same molecule, the “Population Fragmented Nuclei (%)” value [4] was 9%, the “Population Healthy Nuclei (%)” value [4] was 85% and the “Population Hoechst High Intensity Objects (%)” value [4] was 2%. For the same molecule, the “Population Membrane Permeable-Phenotype (%)” value [4] was 6%, the “Population Mitochondria Different-Phenotype (%)” value [4] was 5% and the “Population Mitotic Cells (%)” value [4] was 0%. For the same molecule, the “Population Normal (%)” value [4] was 97%, the “Population Pyknosed Nuclei (%)” value [4] was 4% and the “Population Tubulin-Different-Phenotype (%)” value [4] was 2%. For the same molecule, the “Total Cell Count” value [4] was 126, the “Population Apoptotic (%)” value [5] was 68% and the “Population Fragmented Nuclei (%)” value [5] was 27%. The “Population Healthy Nuclei (%)” value [5] was 64%, the “Population Hoechst High Intensity Objects (%)” value [5] was 1% and the “Population Membrane Permeable-Phenotype (%)” value [5] was 4%. The “Population Mitochondria Different-Phenotype (%)” value [5] was 3%, the “Population Mitotic Cells (%)” value [5] was 31% and the “Population Normal (%)” value [5] was 98%. For the same molecule, the “Population Pyknosed Nuclei (%)” value [5] was 7%, the “Population Tubulin-Different-Phenotype (%)” value [5] was 3% and the “Total Cell Count” value [5] was 299. The “Population Apoptotic (%)” value [6] was 77%, the “Population Fragmented Nuclei (%)” value [6] was 18% and the “Population Healthy Nuclei (%)” value [6] was 68%. For the same molecule, the “Population Hoechst High Intensity Objects (%)” value [6] was 0%, the “Population Mitochondria Different-Phenotype (%)” value [6] was 4% and the “Population Mitotic Cells (%)” value [6] was 22%. The “Population Normal (%)” value [6] was 100%, the “Population Pyknosed Nuclei (%)” value [6] was 13% and the “Population Tubulin-Different-Phenotype (%)” value [6] was 4%. The “Total Cell Count” value [6] was 138, the “Population Apoptotic (%)” value [7] was 88% and the “Population Fragmented Nuclei (%)” value [7] was 13%. The “Population Healthy Nuclei (%)” value [7] was 80%, the “Population Hoechst High Intensity Objects (%)” value [7] was 2% and the “Population Membrane Permeable-Phenotype (%)” value [7] was 2%. The “Population Mitochondria Different-Phenotype (%)” value [7] was 0%, the “Population Mitotic Cells (%)” value [7] was 11% and the “Population Normal (%)” value [7] was 97%. The “Population Pyknosed Nuclei (%)” value [7] was 6%, the “Population Tubulin-Different-Phenotype (%)” value [7] was 1% and the “Total Cell Count” value [7] was 281. For the same molecule, the “Population Apoptotic (%)” value [8] was 92%, the “Population Fragmented Nuclei (%)” value [8] was 9% and the “Population Healthy Nuclei (%)” value [8] was 82%. For the same molecule, the “Population Hoechst High Intensity Objects (%)” value [8] was 0%, the “Population Membrane Permeable-Phenotype (%)” value [8] was 0% and the “Population Mitochondria Different-Phenotype (%)” value [8] was 1%. For the same molecule, the “Population Mitotic Cells (%)” value [8] was 7%, the “Population Normal (%)” value [8] was 99% and the “Population Pyknosed Nuclei (%)” value [8] was 8%. For the same molecule, the “Population Tubulin-Different-Phenotype (%)” value [8] was 0%, the “Total Cell Count” value [8] was 163 and the “Population Apoptotic (%)” value [9] was 75%. The “Population Fragmented Nuclei (%)” value [9] was 19%, the “Population Healthy Nuclei (%)” value [9] was 74% and the “Population Hoechst High Intensity Objects (%)” value [9] was 1%. For the same molecule, the “Population Membrane Permeable-Phenotype (%)” value [9] was 4%, the “Population Mitochondria Different-Phenotype (%)” value [9] was 1% and the “Population Mitotic Cells (%)” value [9] was 25%. For the same molecule, the “Population Normal (%)” value [9] was 98%, the “Population Pyknosed Nuclei (%)” value [9] was 6% and the “Population Tubulin-Different-Phenotype (%)” value [9] was 2%. For the same molecule, the “Total Cell Count” value [9] was 425, the “Population Apoptotic (%)” value [10] was 78% and the “Population Fragmented Nuclei (%)” value [10] was 17%. For the same molecule, the “Population Healthy Nuclei (%)” value [10] was 69%, the “Population Hoechst High Intensity Objects (%)” value [10] was 3% and the “Population Mitochondria Different-Phenotype (%)” value [10] was 5%. The “Population Mitotic Cells (%)” value [10] was 21%, the “Population Normal (%)” value [10] was 96% and the “Population Pyknosed Nuclei (%)” value [10] was 13%. For the same molecule, the “Total Cell Count” value [10] was 180, the “Population Apoptotic (%)” value [11] was 86% and the “Population Fragmented Nuclei (%)” value [11] was 11%. For the same molecule, the “Population Healthy Nuclei (%)” value [11] was 78%, the “Population Hoechst High Intensity Objects (%)” value [11] was 3% and the “Population Membrane Permeable-Phenotype (%)” value [11] was 4%. For the same molecule, the “Population Mitochondria Different-Phenotype (%)” value [11] was 1%, the “Population Mitotic Cells (%)” value [11] was 13% and the “Population Normal (%)” value [11] was 96%. The “Population Pyknosed Nuclei (%)” value [11] was 9%, the “Population Tubulin-Different-Phenotype (%)” value [11] was 3% and the “Total Cell Count” value [11] was 386. For the same molecule, the “Population Apoptotic (%)” value [12] was 91%, the “Population Fragmented Nuclei (%)” value [12] was 12% and the “Population Hoechst High Intensity Objects (%)” value [12] was 1%. For the same molecule, the “Population Membrane Permeable-Phenotype (%)” value [12] was 6%, the “Population Mitochondria Different-Phenotype (%)” value [12] was 4% and the “Population Mitotic Cells (%)” value [12] was 8%. For the same molecule, the “Population Normal (%)” value [12] was 98%, the “Population Tubulin-Different-Phenotype (%)” value [12] was 2% and the “Total Cell Count” value [12] was 251.
